From PMC11376197 (Chemical Science, 2024)

Tests used:
Assay in all cases: Cell viability assay
[1] = system: HCT116 (colon cancer cells); assay type: cell-based, human; settings: read-out: IC50 HCT116; 96 h of incubation
Method in brief: (§1)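 Cell lines were exposed to test compounds for 96 h, with cisplatin as a reference. Complexes came from DMSO stocks and cisplatin from water stocks. Antiproliferative activity is expressed as IC50.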

[2] = system: MRC-5 (non-cancerous lung fibroblasts); assay type: cell-based; settings: read-out: IC50 MRC-5; 96 h of incubation
Method in brief: as §1

[3] = system: A2780 (cisplatin-sensitive ovarian cancer cells); assay type: cell-based, human; settings: read-out: IC50 A2780; 96 h of incubation
Method in brief: as §1

[4] = system: OVCAR-3 (high-grade serous ovarian cancer cells); assay type: cell-based, human; settings: read-out: IC50 OVCAR-3; 96 h of incubation
Method in brief: as §1

N.N.[Cl][Pt][Cl] [Cisplatin]
IC50 [1]: 7900 ± 800 nM
IC50 [2]: 2000 ± 1000 nM
IC50 [3]: 600 ± 200 nM
IC50 [4]: 3100 ± 200 nM
